Measured values taken from ChEMBL document CHEMBL1137559, “Rational design of 5'-thiourea-substituted alpha-thymidine analogues as thymidine monophosphate kinase inhibitors capable of inhibiting mycobacterial growth” (J Med Chem, 2007).
In brackets after ≈: the same amount, converted by molar mass.

Test system: Mycobacterium tuberculosis variant bovis
Experiment: Growth inhibition of Mycobacterium bovis BCG 1173P2
Assay type: functional, Mycobacterium bovis BCG str. Pasteur 1173P2
Summary of the method: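 Broth microdilution in 7H9 Middlebrook medium with 0.2% glycerol, 0.5% Tween 80 and OADC. Uses two-fold serial dilutions and about 10^5 bacteria/ml, incubated at 37 °C. Resazurin 0.01% was added at day 8 and incubated overnight, then read as OD 570 minus 630 nm. MIC was taken as the lowest concentration preventing the blue-to-pink change.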

Cc1cn([C@@H]2C[C@H](O)[C@@H](CNC(=S)Nc3ccc(Cl)c(Cl)c3)O2)c(=O)[nH]c1=O
MIC99: 25 µg/mL (≈ 56.1 µM)

Cc1cn([C@@H]2CC[C@@H](CNC(=S)Nc3ccc(Cl)c(C(F)(F)F)c3)O2)c(=O)[nH]c1=O
MIC99: 40 µg/mL (≈ 86.4 µM)

Cc1cn([C@@H]2C[C@H](O)[C@@H](CNC(=O)Nc3ccc(Cl)c(Cl)c3)O2)c(=O)[nH]c1=O
MIC50: 40 µg/mL (≈ 93.2 µM)

Cc1cn([C@@H]2C[C@H](O)[C@@H](CNC(=O)Nc3ccc(Cl)c(C(F)(F)F)c3)O2)c(=O)[nH]c1=O
MIC50: 40 µg/mL (≈ 86.4 µM)

Cc1cn([C@@H]2C[C@H](O)[C@@H](CNC(=S)Nc3ccc(Cl)c(C(F)(F)F)c3)O2)c(=O)[nH]c1=O
MIC99: 20 µg/mL (≈ 41.8 µM)

Cc1cn([C@@H]2C[C@H](O)[C@@H](CNC(=S)NCc3ccc(Cl)c(C(F)(F)F)c3)O2)c(=O)[nH]c1=O
MIC99: 40 µg/mL (≈ 81.2 µM)

Cc1cn([C@@H]2C=C[C@@H](CNC(=S)Nc3ccc(Cl)c(C(F)(F)F)c3)O2)c(=O)[nH]c1=O
MIC99: 100 µg/mL (≈ 217 µM)

Cc1cn([C@@H]2C[C@H](O)[C@@H](CNC(=S)NCCc3ccc(Cl)c(Cl)c3)O2)c(=O)[nH]c1=O
MIC99: 50 µg/mL (≈ 106 µM)

Cc1cn([C@@H]2C[C@H](O)[C@@H](CNC(=S)Nc3ccc4c(c3)C(=O)OC43c4ccc(O)cc4Oc4cc(O)ccc43)O2)c(=O)[nH]c1=O
MIC99: > 150 µg/mL

Cc1cn([C@@H]2C[C@H](O)[C@@H](CN)O2)c(=O)[nH]c1=O
MIC99: > 40 µg/mL
